Measured values as given in ChEMBL document CHEMBL2157987, “Benzimidazole bearing oxadiazole and triazolo-thiadiazoles nucleus: design and synthesis as anticancer agents” (2012).

Columns and labels:
Assay type in all cases: functional
MDA-MB-468 = experiment: Cytotoxicity against human MDA-MB-468 cells after 48 hrs by SRB assay; conditions: MDA-MB-468, 48 h
Outline: (§1)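 Five-dose NCI-60 panel screen: cells grown in RPMI 1640 with 5% FBS and 2 mM L-glutamine, preincubated 24 h at 37 °C, 5% CO2. Five 10-fold dilutions, 0.01–100 µM, applied for 48 h. Fixed with cold TCA (10% final), stained with 0.4% SRB, absorbance read at 515 nm. GI50, TGI and LC50 were taken from log concentration versus % growth curves using time-zero plates.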

OVCAR-8 = experiment: Cytotoxicity against human OVCAR8 cells after 48 hrs by SRB assay; conditions: OVCAR-8, 48 h; outline: as §1
A549 = experiment: Cytotoxicity against human A549 cells after 48 hrs by SRB assay; conditions: A549, 48 h; outline: as §1
LOX IMVI = experiment: Cytotoxicity against human LOXIMVI cells after 48 hrs by SRB assay; outline: as §1
T47D = experiment: Cytotoxicity against human T47D cells after 48 hrs by SRB assay
Outline: (§2)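 Cells were grown in RPMI 1640 with 5% FBS and 2 mM L-glutamine, then held 24 h at 37 °C and 5% CO2 before dosing. TCA-fixed time-zero plates were kept. Compound was dissolved in DMSO and given at five 10-fold dilutions for 48 h. Cells were fixed with cold TCA (10% final), stained with 0.4% SRB and read at 515 nm. GI50, TGI and LC50 came from Ti/Tz/control growth formulas.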

HCC 2998 = experiment: Cytotoxicity against human HCC2998 cells after 48 hrs by SRB assay; conditions: HCC 2998, 48 h; outline: as §1
NCI-H23 = experiment: Cytotoxicity against human NCI-H23 cells after 48 hrs by SRB assay; conditions: NCI-H23, 48 h; outline: as §1
TK-10 = experiment: Cytotoxicity against human TK10 cells after 48 hrs by SRB assay; conditions: TK-10, 48 h; outline: as §2
UACC-257 = experiment: Cytotoxicity against human UACC257 cells after 48 hrs by SRB assay; conditions: UACC-257, 48 h; outline: as §2
UO-31 = experiment: Cytotoxicity against human UO31 cells after 48 hrs by SRB assay; conditions: UO-31, 48 h; outline: as §2
NCI-H226 = experiment: Cytotoxicity against human NCI-H226 cells after 48 hrs by SRB assay; conditions: NCI-H226, 48 h; outline: as §1
IGROV-1 = experiment: Cytotoxicity against human IGROV1 cells after 48 hrs by SRB assay; conditions: IGROV-1, 48 h; outline: as §1
HOP-92 = experiment: Cytotoxicity against human HOP92 cells after 48 hrs by SRB assay; conditions: HOP-92, 48 h; outline: as §1
MDA-MB-435 = experiment: Cytotoxicity against human MDA-MB-435 cells assessed as cell growth at 10 uM after 48 hrs by SRB assay; conditions: MDA-MB-435, 48 h, read-out: Activity
Outline: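 NCI single-dose screen at 10 µM. Cells were incubated 48 h and the end point was read by sulforhodamine B protein staining. Results are given as percent growth of treated cells relative to untreated controls. Growth of 32% or less was counted as active.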

MOLT-4 = experiment: Cytotoxicity against human MOLT4 cells after 48 hrs by SRB assay; conditions: MOLT-4, 48 h; outline: as §1
UACC-62 = experiment: Cytotoxicity against human UACC62 cells after 48 hrs by SRB assay; conditions: UACC-62, 48 h; outline: as §2
RXF 393 = experiment: Cytotoxicity against human RXF393 cells after 48 hrs by SRB assay; conditions: RXF 393, 48 h; outline: as §1
PC-3 = experiment: Cytotoxicity against human PC3 cells after 48 hrs by SRB assay; conditions: PC-3, 48 h; outline: as §1
NCI-H460 = experiment: Cytotoxicity against human NCI-H460 cells after 48 hrs by SRB assay; conditions: NCI-H460, 48 h; outline: as §1
[1] = read-out: LC50 (the source's name)
[2] = read-out: pLC50 (the source's name) (converted)

`Nc1cc(Br)c(-c2nnc(CCC(=O)c3nc4ccccc4[nH]3)o2)c(Br)c1` gave a GI50 (MDA-MB-468) of 1.95 µM, an LC50 (MDA-MB-468; read-out: LC50) of over 100 µM and a TGI (MDA-MB-468; read-out: TGI) of 6.97 µM. For the same compound, the LC50 (MDA-MB-468; read-out: pLC50 (converted)) was over 100 µM, the TGI (MDA-MB-468; read-out: pTGI (converted)) was 6.92 µM and the GI50 (OVCAR-8) was 21.4 µM. The CC50 (OVCAR-8; [1]) was over 100 µM, the TGI (OVCAR-8; read-out: TGI) was over 100 µM and the CC50 (OVCAR-8; [2]) was over 100 µM. It also gave a TGI (OVCAR-8; read-out: pTGI) of over 100 µM, a GI50 (A549) of 27.5 µM and a CC50 (A549; [1]) of over 100 µM. The TGI (A549; read-out: TGI) was over 100 µM, the CC50 (A549; [2]) was over 100 µM and the TGI (A549; read-out: pTGI) was over 100 µM. The GI50 (LOX IMVI) was 3.24 µM, the CC50 (LOX IMVI; [1]) was over 100 µM and the TGI (LOX IMVI; read-out: TGI) was 46.4 µM. The CC50 (LOX IMVI; [2]) was over 100 µM, the TGI (LOX IMVI; read-out: pTGI (converted)) was 46.8 µM and the GI50 (T47D) was 23.4 µM. The LC50 (T47D; read-out: LC50) was over 100 µM, the TGI (T47D; read-out: TGI) was over 100 µM and the LC50 (T47D; read-out: pLC50 (converted)) was over 100 µM. It also gave a TGI (T47D; read-out: pTGI) of over 100 µM, a GI50 (HCC 2998) of 11 µM and a CC50 (HCC 2998; [1]) of over 100 µM. It also gave a TGI (HCC 2998; read-out: TGI) of 42.5 µM, a CC50 (HCC 2998; [2]) of over 100 µM and a TGI (HCC 2998; read-out: pTGI (converted)) of 42.7 µM. For the same compound, the GI50 (NCI-H23) was 3.24 µM, the CC50 (NCI-H23; [1]) was over 100 µM and the TGI (NCI-H23; read-out: TGI) was 36.4 µM. The CC50 (NCI-H23; [2]) was over 100 µM, the TGI (NCI-H23; read-out: pTGI (converted)) was 36.3 µM and the GI50 (TK-10) was 36.3 µM. For the same compound, the LC50 (TK-10; read-out: LC50) was over 100 µM, the TGI (TK-10; read-out: TGI) was over 100 µM and the LC50 (TK-10; read-out: pLC50 (converted)) was over 100 µM. The TGI (TK-10; read-out: pTGI) was over 100 µM, the GI50 (UACC-257) was 7.59 µM and the CC50 (UACC-257; [1]) was over 100 µM. It also gave a TGI (UACC-257; read-out: TGI) of over 100 µM, a CC50 (UACC-257; [2]) of over 100 µM and a TGI (UACC-257; read-out: pTGI) of over 100 µM. It also gave a GI50 (UO-31) of 4.07 µM, a CC50 (UO-31; [1]) of over 100 µM and a TGI (UO-31; read-out: TGI) of over 100 µM. For the same compound, the CC50 (UO-31; [2]) was over 100 µM, the TGI (UO-31; read-out: pTGI) was over 100 µM and the GI50 (NCI-H226) was 22.4 µM. It also gave a CC50 (NCI-H226; [1]) of over 100 µM, a TGI (NCI-H226; read-out: TGI) of over 100 µM and a CC50 (NCI-H226; [2]) of over 100 µM. It also gave a TGI (NCI-H226; read-out: pTGI) of over 100 µM, a GI50 (IGROV-1) of 5.89 µM and an LC50 (IGROV-1; read-out: LC50) of over 100 µM. It also gave a TGI (IGROV-1; read-out: TGI) of 62.7 µM, an LC50 (IGROV-1; read-out: pLC50 (converted)) of over 100 µM and a TGI (IGROV-1; read-out: pTGI (converted)) of 63.1 µM. For the same compound, the GI50 (HOP-92) was 0.501 µM, the CC50 (HOP-92; [1]) was over 100 µM and the TGI (HOP-92; read-out: TGI) was 19.9 µM. The CC50 (HOP-92; [2]) was over 100 µM, the TGI (HOP-92; read-out: pTGI (converted)) was 20 µM and the growth at 10 µM (MDA-MB-435) was 5.71%. The GI50 (MOLT-4) was 4.9 µM, the CC50 (MOLT-4; [1]) was over 100 µM and the TGI (MOLT-4; read-out: TGI) was over 100 µM. For the same compound, the CC50 (MOLT-4; [2]) was over 100 µM, the TGI (MOLT-4; read-out: pTGI) was over 100 µM and the GI50 (UACC-62) was 5.37 µM. It also gave a CC50 (UACC-62; [1]) of over 100 µM, a TGI (UACC-62; read-out: TGI) of over 100 µM and a CC50 (UACC-62; [2]) of over 100 µM. For the same compound, the TGI (UACC-62; read-out: pTGI) was over 100 µM, the GI50 (RXF 393) was 12.9 µM and the CC50 (RXF 393; [1]) was over 100 µM. It also gave a TGI (RXF 393; read-out: TGI) of 58.6 µM, a CC50 (RXF 393; [2]) of over 100 µM and a TGI (RXF 393; read-out: pTGI (converted)) of 58.9 µM. For the same compound, the GI50 (PC-3) was 3.09 µM, the LC50 (concentration killing 50% of cells) (PC-3; read-out: LC50) was over 100 µM and the TGI (PC-3; read-out: TGI) was over 100 µM. For the same compound, the LC50 (concentration killing 50% of cells) (PC-3; read-out: pLC50 (converted)) was over 100 µM, the TGI (PC-3; read-out: pTGI) was over 100 µM and the GI50 (NCI-H460) was 3.98 µM. The CC50 (NCI-H460; [1]) was over 100 µM, the TGI (NCI-H460; read-out: TGI) was 20.1 µM and the CC50 (NCI-H460; [2]) was over 100 µM. For the same compound, the TGI (NCI-H460; read-out: pTGI (converted)) was 20 µM.
